Assay results as given in ChEMBL document CHEMBL1156530, “Novel conantokins from Conus parius venom are specific antagonists of N-methyl-D-aspartate receptors” (J Biol Chem, 2007).
The source made the active and inactive calls. The calls are words filed in the database; no cut-off is given here. Non-standard residues stand in square brackets, D forms with d. Residues, ends and D or L forms follow the SMILES beside them. Gla = N[C@@H](CC(C(=O)O)C(=O)O)C(=O)O; Hyp = O=C(O)[C@@H]1C[C@@H](O)CN1

Columns and labels:
[1] = target: Glutamate receptor ionotropic, NMDA 2A (Rattus norvegicus, UniProt P35439+Q00959); assay: Inhibition of rat NMDA NR2A receptor expressed in xenopus oocytes coexpressing NMDA NR13b assessed as effect on glycine-induced current response at -70 mV by voltage clamp method; format: cell-based, Oocyte
How it was run: (§1)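 Xenopus oocytes expressing rat NR1-3b with one NR2 subunit (A–D), voltage-clamped at -70 mV. Perfusion was Mg2+-free ND96 (pH 7.2–7.5) with 0.1 mg/ml BSA. Peptide was applied in a static bath for 5–10 min; the agonist-evoked current was then expressed as % of the pre-peptide current. IC50s were taken from concentration-response curves, n ≥ 3 per point.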

[2] = target: Glutamate receptor ionotropic, NMDA 2C (Rattus norvegicus, UniProt P35439+Q00961); assay: Inhibition of rat NMDA NR2C receptor expressed in xenopus oocytes coexpressing NMDA NR13b assessed as effect on glycine-induced current response at -70 mV by voltage clamp method; format: cell-based, Oocyte; how it was run: as §1
[3] = target: Glutamate receptor ionotropic, NMDA 2B (Rattus norvegicus, UniProt P35439+Q00960); assay: Inhibition of rat NMDA NR2B receptor expressed in xenopus oocytes coexpressing NMDA NR13b assessed as effect on glycine-induced current response at -70 mV by voltage clamp method; format: cell-based, Oocyte; how it was run: as §1
[4] = target: Glutamate receptor ionotropic, NMDA 2D (Rattus norvegicus, UniProt P35439+Q62645); assay: Inhibition of rat NMDA NR2D receptor expressed in xenopus oocytes coexpressing NMDA NR13b assessed as effect on glycine-induced current response at -70 mV by voltage clamp method; format: cell-based, Oocyte; how it was run: as §1
Rattus norvegicus [5] = organism: Rattus norvegicus; assay: Selectivity ratio, IC50 for rat NMDA NR2A receptor to IC50 for rat NMDA NR2D receptor
How it was run: (§2)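 Ratios of IC50s taken from oocyte concentration-response curves for rat NR1-3b co-expressed with NR2A, NR2B or NR2D, recorded at -70 mV in Mg2+-free ND96 with 5–10-min static-bath peptide application, n ≥ 3 per point.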

Rattus norvegicus [6] = organism: Rattus norvegicus; assay: Selectivity ratio, IC50 for rat NMDA NR2D receptor to IC50 for rat NMDA NR2B receptor; how it was run: as §2
Mus musculus [7] = assay: Induction of sleep in intracranially dosed 10-day old Swiss-Webster mouse assessed as average onset of deep sleep at 1 nmol; format: functional
How it was run: (§3)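 Intracranial injection of synthetic peptide (0.5, 1 or 5 nmol) in 20 μl normal saline into 10-day-old Swiss-Webster mice, 2–6 per dose. Con-G served as positive control and saline as negative control. Deep-sleep onset was the time at which a mouse no longer tried to right itself after being rolled onto its back; onset times were averaged.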

[8] = target: Glutamate receptor ionotropic, NMDA 2B (Rattus norvegicus) (UniProt Q00960); assay: Inhibition of rat NMDA NR2B receptor expressed in xenopus oocytes coexpressing NMDA NR13b assessed as effect on glycine-induced current response at 1 uM at -70 mV by voltage clamp method; format: cell-based; settings: Oocyte
How it was run: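 Oocytes expressing rat NR1-3b/NR2B, voltage-clamped at -70 mV in Mg2+-free ND96 with 0.1 mg/ml BSA. Baseline currents were recorded, followed by a 10-min static-bath buffer control. Then 1 μM peptide was applied in a static bath for 10 min, and the next agonist-evoked current was expressed as % of the pre-peptide amplitude.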

Mus musculus [9] = assay: Induction of hyperactivity intracranially dosed 24-day old Swiss-Webster mouse; format: functional, organism-based
How it was run: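 Intracranial injection of 2 nmol peptide in 20 μl normal saline (29-gauge needle) into 24-day-old mice (12.2–12.8 g). An equal volume of saline served as negative control. Mice were watched in cages for hyperactivity: continuous walking, excessive grooming and climbing of the cage wall.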

Mus musculus [10] = assay: Induction of sleep in intracranially dosed 10-day old Swiss-Webster mouse assessed as average onset of deep sleep at 0.5 nmol; format: functional; how it was run: as §3
Mus musculus [11] = assay: Induction of sleep in intracranially dosed 10-day old Swiss-Webster mouse assessed as average onset of deep sleep at 5 nmol; format: functional; how it was run: as §3

Chain of Glutamate receptor ionotropic, NMDA 2B (Q00960 whole entry, one chain of several): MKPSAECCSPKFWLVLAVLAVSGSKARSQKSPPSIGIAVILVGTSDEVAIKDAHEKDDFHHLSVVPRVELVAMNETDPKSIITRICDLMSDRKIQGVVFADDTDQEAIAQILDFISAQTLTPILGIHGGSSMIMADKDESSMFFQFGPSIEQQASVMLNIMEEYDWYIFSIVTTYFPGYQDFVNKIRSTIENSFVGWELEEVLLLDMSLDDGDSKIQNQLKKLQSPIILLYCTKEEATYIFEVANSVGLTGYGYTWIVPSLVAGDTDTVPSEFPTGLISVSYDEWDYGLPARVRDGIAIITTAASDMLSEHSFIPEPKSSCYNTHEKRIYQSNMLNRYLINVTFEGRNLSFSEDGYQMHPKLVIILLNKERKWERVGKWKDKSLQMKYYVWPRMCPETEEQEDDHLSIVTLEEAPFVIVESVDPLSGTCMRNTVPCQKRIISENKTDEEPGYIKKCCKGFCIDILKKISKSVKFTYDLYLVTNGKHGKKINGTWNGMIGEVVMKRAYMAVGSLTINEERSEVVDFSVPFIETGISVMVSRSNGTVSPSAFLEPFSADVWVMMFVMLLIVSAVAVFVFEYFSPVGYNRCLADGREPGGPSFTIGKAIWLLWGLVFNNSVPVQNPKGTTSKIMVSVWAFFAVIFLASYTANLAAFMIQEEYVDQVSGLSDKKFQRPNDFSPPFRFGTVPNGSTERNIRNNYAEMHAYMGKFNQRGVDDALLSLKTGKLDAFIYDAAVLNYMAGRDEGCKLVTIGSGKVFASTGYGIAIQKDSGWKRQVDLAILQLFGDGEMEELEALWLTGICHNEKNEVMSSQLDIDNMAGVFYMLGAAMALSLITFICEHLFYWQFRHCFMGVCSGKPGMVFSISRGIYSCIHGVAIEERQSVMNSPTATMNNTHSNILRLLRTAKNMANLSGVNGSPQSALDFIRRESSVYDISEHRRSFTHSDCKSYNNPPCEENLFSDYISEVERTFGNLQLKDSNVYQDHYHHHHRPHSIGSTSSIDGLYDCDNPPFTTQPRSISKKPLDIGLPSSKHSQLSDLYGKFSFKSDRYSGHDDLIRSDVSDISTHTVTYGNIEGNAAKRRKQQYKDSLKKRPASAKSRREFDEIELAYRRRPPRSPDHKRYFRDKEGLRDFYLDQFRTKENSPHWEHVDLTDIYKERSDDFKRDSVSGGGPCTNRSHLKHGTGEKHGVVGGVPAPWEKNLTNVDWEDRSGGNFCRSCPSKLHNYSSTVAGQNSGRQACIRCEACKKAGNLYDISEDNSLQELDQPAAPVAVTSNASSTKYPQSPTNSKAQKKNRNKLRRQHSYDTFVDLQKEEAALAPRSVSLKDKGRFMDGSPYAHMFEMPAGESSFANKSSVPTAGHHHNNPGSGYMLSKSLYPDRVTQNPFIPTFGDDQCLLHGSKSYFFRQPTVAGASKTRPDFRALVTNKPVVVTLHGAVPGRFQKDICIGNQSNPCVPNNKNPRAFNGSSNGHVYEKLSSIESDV
Chain of Glutamate receptor ionotropic, NMDA 2C (Q00961 whole entry, one chain of several): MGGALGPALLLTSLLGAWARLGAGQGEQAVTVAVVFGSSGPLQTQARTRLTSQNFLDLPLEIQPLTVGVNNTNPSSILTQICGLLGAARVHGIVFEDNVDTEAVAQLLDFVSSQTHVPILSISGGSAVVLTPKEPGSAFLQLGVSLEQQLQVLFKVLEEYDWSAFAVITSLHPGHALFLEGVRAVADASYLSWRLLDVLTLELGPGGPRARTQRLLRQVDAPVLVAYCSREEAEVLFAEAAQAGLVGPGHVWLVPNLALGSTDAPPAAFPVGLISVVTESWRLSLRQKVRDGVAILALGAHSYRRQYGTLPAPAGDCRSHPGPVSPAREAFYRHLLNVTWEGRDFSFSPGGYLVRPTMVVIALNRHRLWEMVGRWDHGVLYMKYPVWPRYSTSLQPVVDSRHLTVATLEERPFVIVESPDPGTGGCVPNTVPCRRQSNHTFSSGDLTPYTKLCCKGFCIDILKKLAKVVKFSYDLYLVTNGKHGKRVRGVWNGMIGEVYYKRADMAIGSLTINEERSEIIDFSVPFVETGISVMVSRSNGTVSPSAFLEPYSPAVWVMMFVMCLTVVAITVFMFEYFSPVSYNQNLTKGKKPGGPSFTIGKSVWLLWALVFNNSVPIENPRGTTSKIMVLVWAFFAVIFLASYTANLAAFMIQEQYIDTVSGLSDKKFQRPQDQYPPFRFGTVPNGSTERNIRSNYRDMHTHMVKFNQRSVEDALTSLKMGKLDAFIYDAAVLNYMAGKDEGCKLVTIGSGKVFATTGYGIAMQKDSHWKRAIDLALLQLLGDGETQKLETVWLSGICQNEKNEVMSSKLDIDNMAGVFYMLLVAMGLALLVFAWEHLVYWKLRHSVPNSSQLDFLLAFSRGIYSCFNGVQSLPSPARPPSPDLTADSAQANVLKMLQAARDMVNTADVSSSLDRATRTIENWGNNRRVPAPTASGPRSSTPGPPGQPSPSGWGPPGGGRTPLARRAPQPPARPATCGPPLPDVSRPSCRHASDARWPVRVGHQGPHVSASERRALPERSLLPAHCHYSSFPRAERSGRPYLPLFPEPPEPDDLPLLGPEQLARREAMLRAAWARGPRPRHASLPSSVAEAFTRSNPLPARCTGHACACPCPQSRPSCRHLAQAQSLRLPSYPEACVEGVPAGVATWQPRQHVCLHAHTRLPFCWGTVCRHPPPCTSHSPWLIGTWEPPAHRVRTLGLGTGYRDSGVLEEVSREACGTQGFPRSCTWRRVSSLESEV
Chain of Glutamate receptor ionotropic, NMDA 2A (Q00959 whole entry, the tested form may be a part, one chain of several): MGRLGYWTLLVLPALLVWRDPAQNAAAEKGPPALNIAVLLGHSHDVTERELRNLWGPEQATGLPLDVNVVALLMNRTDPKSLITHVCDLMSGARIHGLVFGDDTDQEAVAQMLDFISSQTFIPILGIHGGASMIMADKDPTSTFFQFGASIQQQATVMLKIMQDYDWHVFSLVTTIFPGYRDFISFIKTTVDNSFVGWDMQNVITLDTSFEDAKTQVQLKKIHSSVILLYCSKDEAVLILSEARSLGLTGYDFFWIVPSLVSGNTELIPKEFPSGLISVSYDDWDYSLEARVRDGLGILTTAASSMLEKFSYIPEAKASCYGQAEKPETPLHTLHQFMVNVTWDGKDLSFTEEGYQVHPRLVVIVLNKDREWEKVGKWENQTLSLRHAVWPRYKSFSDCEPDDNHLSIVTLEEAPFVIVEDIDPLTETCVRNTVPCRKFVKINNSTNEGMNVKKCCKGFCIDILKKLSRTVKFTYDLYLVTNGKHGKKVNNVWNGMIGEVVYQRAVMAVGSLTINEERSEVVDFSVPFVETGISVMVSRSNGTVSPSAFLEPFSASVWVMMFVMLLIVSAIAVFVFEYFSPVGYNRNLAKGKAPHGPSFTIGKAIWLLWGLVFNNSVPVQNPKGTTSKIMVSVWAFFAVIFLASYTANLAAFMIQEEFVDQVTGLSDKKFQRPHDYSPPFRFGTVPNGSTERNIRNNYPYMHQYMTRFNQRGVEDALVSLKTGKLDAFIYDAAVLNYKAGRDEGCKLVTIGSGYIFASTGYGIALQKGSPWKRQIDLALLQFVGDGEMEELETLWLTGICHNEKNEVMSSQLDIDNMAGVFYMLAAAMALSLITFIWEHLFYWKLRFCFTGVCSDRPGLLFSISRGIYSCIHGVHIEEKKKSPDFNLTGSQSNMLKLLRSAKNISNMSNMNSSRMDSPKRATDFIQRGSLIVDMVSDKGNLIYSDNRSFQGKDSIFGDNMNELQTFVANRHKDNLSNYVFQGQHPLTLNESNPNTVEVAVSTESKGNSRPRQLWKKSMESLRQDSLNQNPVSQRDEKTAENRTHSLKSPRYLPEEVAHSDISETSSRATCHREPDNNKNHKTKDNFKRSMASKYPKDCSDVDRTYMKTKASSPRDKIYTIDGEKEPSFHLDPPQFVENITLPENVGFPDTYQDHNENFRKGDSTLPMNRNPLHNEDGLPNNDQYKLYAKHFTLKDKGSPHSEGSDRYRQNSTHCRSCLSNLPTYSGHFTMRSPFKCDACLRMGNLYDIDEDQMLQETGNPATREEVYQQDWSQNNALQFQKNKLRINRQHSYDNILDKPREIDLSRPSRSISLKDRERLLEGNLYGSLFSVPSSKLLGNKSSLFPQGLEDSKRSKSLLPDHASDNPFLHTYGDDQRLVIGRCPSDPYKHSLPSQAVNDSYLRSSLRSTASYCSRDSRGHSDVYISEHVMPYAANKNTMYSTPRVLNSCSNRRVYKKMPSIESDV

| Structure (SMILES) | IC50 [1] | IC50 [2] | IC50 [3] | IC50 [4] | Ratio IC50 (Rattus norvegicus [5]) | Ratio IC50 (Rattus norvegicus [6]) | Activity (Mus musculus [7]) | Activity [8] | Activity (Mus musculus [9]) | Activity (Mus musculus [10]) | Activity (Mus musculus [11]) |
| --- | --- | --- | --- | --- | --- | --- | --- | --- | --- | --- | --- |
| CC[C@H](C)[C@H](NC(=O)[C@H](CCCCN)NC(=O)CNC(=O)[C@H](Cc1ccc(O)cc1)NC(=O)[C@H](CCCCN)NC(=O)[C@H](CC(C)C)NC(=O)[C@H](CCC(N)=O)NC(=O)[C@H](Cc1ccc(O)cc1)NC(=O)[C@H](CC(C(=O)O)C(=O)O)NC(=O)[C@H](CCCN=C(N)N)NC(=O)[C@@H](NC(=O)[C@H](C)NC(=O)[C@H](CC(C(=O)O)C(=O)O)NC(=O)[C@H](C)NC(=O)[C@H](Cc1ccc(O)cc1)NC(=O)[C@H](CC(C(=O)O)C(=O)O)NC(=O)[C@@H]1C[C@@H](O)CN1C(=O)[C@H](CCC(=O)O)NC(=O)[C@@H](N)CC(=O)O)[C@@H](C)CC)C(=O)O (H-DE[Hyp][Gla]YA[Gla]AIR[Gla]YQLKYGKI-OH) | > 10000 nM | ≥ 10000 nM | 500 nM | 1000 nM | – | – | – | – | – | – | – |
| CC(C)C[C@H](NC(=O)CNC(=O)[C@H](CC(C(=O)O)C(=O)O)NC(=O)[C@H](C)NC(=O)[C@H](Cc1c[nH]c2ccccc12)NC(=O)[C@H](CCCCN)NC(=O)[C@H](C)NC(=O)[C@@H](NC(=O)[C@H](CC(C(=O)O)C(=O)O)NC(=O)[C@@H]1C[C@@H](O)CN1C(=O)[C@H](CCC(=O)O)NC(=O)CN)C(C)C)C(=O)N[C@@H](CCCN=C(N)N)C(=O)N[C@@H](CC(C(=O)O)C(=O)O)C(=O)N[C@@H](CCCCN)C(=O)N[C@@H](C)C(=O)N[C@@H](C)C(=O)N[C@@H](CO)C(=O)N[C@@H](CC(N)=O)C(N)=O (H-GE[Hyp][Gla]VAKWA[Gla]GLR[Gla]KAASN-NH2) | > 10000 nM | ≥ 10000 nM | 500 nM | 8000 nM | – | – | – | – | – | – | – |
| CC[C@H](C)[C@H](NC(=O)[C@H](CC(N)=O)NC(=O)[C@H](CC(C(=O)O)C(=O)O)NC(=O)[C@H](CCCNC(=N)N)NC(=O)[C@H](C)NC(=O)[C@H](CC(C)C)NC(=O)[C@H](CC(C(=O)O)C(=O)O)NC(=O)[C@H](C)NC(=O)[C@H](C)NC(=O)[C@H](CCSC)NC(=O)[C@H](CCCCN)NC(=O)[C@H](C)NC(=O)[C@@H](NC(=O)[C@H](CC(C(=O)O)C(=O)O)NC(=O)[C@H](CC(C(=O)O)C(=O)O)NC(=O)[C@H](CCC(=O)O)NC(=O)CN)C(C)C)C(=O)N[C@@H](C)C(=O)N[C@@H](CCCCN)C(=O)NCC(=O)N[C@@H](CS)C(=O)N[C@@H](CCCCN)C(=O)N[C@H](C(=O)N[C@@H](CC(N)=O)C(=O)N[C@@H](CS)C(=O)N[C@@H](Cc1ccc(O)cc1)C(=O)N1CCC[C@H]1C(=O)O)C(C)C [CONANTOKIN-R] | 1000 nM | 7000 nM | 1000 nM | > 10000 nM | < 0.1 | > 10 | – | – | – | – | – |
| CC[C@H](C)[C@H](NC(=O)[C@H](CCCCN)NC(=O)CNC(=O)[C@H](Cc1cnc[nH]1)NC(=O)[C@@H](NC(=O)[C@H](CC(C)C)NC(=O)[C@H](CCC(N)=O)NC(=O)[C@H](Cc1ccc(O)cc1)NC(=O)[C@H](CC(C(=O)O)C(=O)O)NC(=O)[C@H](CCCNC(=N)N)NC(=O)[C@@H](NC(=O)CNC(=O)[C@H](CC(C(=O)O)C(=O)O)NC(=O)[C@H](C)NC(=O)[C@H](Cc1ccc(O)cc1)NC(=O)[C@H](CC(C(=O)O)C(=O)O)NC(=O)[C@H](CC(=O)O)NC(=O)[C@H](CCC(=O)O)NC(=O)CN)[C@@H](C)CC)[C@@H](C)CC)C(=O)O (H-GED[Gla]YA[Gla]GIR[Gla]YQLIHGKI-OH) | > 10000 nM | ≥ 10000 nM | 200 nM | 1000 nM | > 10 | 5 | 12.2 min | Active | Active | 18 min | 9 min |
| CC(C)C[C@H](NC(=O)CNC(=O)[C@H](CC(C(=O)O)C(=O)O)NC(=O)[C@H](C)NC(=O)[C@H](Cc1c[nH]c2ccccc12)NC(=O)[C@H](CCCCN)NC(=O)[C@H](C)NC(=O)[C@@H](NC(=O)[C@H](CC(C(=O)O)C(=O)O)NC(=O)[C@@H]1C[C@@H](O)CN1C(=O)[C@H](CCC(=O)O)NC(=O)CN)C(C)C)C(=O)N[C@@H](CCCNC(=N)N)C(=O)N[C@@H](CC(C(=O)O)C(=O)O)C(=O)N[C@@H](CCCCN)C(=O)N[C@@H](C)C(=O)N[C@@H](C)C(=O)N[C@@H](CO)C(=O)N[C@@H](CC(N)=O)C(N)=O (H-GE[Hyp][Gla]VAKWA[Gla]GLR[Gla]KAASN-NH2) | – | – | – | – | > 10 | 16 | 16.5 min | – | Active | 21 min | 10.7 min |
| CC[C@H](C)[C@H](NC(=O)[C@H](CCCCN)NC(=O)CNC(=O)[C@H](Cc1ccc(O)cc1)NC(=O)[C@H](CCCCN)NC(=O)[C@H](CC(C)C)NC(=O)[C@H](CCC(N)=O)NC(=O)[C@H](Cc1ccc(O)cc1)NC(=O)[C@H](CC(C(=O)O)C(=O)O)NC(=O)[C@H](CCCNC(=N)N)NC(=O)[C@@H](NC(=O)[C@H](C)NC(=O)[C@H](CC(C(=O)O)C(=O)O)NC(=O)[C@H](C)NC(=O)[C@H](Cc1ccc(O)cc1)NC(=O)[C@H](CC(C(=O)O)C(=O)O)NC(=O)[C@@H]1C[C@@H](O)CN1C(=O)[C@H](CCC(=O)O)NC(=O)[C@@H](N)CC(=O)O)[C@@H](C)CC)C(=O)O (H-DE[Hyp][Gla]YA[Gla]AIR[Gla]YQLKYGKI-OH) | – | – | – | – | > 10 | 2 | 14 min | – | Active | 17.5 min | 9.7 min |
